From PMC3954597 (Biochemistry, 2014)

Tests used:
Type in all cases: biochemical
PTPRA = PTPRA (Homo sapiens, UniProt P18433); assay: PTP assay, PTPRA
Procedure, shortened: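 His-tagged PTPRA catalytic domain (aa 224–802), expressed in E. coli. Dephosphorylation was followed continuously at 282 nm (Δε = 1102 M−1 cm−1). Initial rates were fitted to Michaelis-Menten or V = kcat[E][S]/KM, or full progress curves were fitted to depletion.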

TCPTP = target: T1, TCPTP (Homo sapiens, UniProt P17706); assay: PTP assay, TCPTP
T1 sequence (P17706 1-314): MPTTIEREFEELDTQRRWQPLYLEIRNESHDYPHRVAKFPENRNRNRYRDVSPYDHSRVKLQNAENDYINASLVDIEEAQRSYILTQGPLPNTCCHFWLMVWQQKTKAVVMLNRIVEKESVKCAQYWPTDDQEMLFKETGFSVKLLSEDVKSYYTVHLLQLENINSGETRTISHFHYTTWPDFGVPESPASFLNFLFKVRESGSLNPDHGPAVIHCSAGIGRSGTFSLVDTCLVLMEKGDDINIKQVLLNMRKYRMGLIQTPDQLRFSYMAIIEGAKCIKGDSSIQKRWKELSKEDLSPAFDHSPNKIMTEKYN

PTPRO = target: T2, PTPRO (Homo sapiens, UniProt Q16827); assay: PTP assay, PTPRO; conditions: for kcat/KM x10^6 / Km / kcat: catalytic domain, 100 mM HEPES pH 7.4, monitored at 282 nm
T2 sequence (Q16827 938-1195 limits assumed): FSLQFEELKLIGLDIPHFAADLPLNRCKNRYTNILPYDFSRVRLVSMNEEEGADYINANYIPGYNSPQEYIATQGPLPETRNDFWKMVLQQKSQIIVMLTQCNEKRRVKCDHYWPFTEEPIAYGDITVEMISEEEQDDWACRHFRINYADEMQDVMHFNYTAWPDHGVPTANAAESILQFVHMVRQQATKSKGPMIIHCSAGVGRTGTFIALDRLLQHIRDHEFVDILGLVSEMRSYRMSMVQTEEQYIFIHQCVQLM

PTPH1 = target: T3, PTPH1 (Homo sapiens, UniProt P26045); assay: PTP assay, PTPH1; conditions: for kcat/KM x10^6 / Km / kcat: catalytic domain, 100 mM HEPES pH 7.4, monitored at 282 nm
T3 sequence (P26045 628-909): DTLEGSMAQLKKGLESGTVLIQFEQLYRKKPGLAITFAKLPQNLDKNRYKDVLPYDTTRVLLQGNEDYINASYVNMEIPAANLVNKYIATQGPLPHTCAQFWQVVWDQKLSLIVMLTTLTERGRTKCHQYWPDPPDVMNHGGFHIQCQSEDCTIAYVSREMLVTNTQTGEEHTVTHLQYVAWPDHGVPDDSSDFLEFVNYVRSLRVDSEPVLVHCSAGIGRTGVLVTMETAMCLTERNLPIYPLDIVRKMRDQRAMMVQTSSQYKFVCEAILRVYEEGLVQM

HePTP = target: T4, HePTP (Homo sapiens, UniProt P35236); assay: PTP assay, HePTP
T4 sequence (P35236 43-356): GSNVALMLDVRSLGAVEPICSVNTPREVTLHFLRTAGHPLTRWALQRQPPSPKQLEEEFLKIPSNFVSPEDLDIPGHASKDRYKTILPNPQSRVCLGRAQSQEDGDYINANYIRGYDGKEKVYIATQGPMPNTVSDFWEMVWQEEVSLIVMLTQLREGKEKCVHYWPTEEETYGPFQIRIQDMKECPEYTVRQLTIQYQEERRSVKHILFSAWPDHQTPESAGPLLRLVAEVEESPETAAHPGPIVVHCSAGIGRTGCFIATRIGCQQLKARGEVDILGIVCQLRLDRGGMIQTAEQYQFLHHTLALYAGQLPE

SHP-1 = SHP-1 (Homo sapiens, UniProt P29350); assay: PTP assay, SHP-1; conditions: catalytic domain; 100 mM HEPES pH 7.4; monitored at 282 nm
Chain of SHP-1 (P29350 205-595): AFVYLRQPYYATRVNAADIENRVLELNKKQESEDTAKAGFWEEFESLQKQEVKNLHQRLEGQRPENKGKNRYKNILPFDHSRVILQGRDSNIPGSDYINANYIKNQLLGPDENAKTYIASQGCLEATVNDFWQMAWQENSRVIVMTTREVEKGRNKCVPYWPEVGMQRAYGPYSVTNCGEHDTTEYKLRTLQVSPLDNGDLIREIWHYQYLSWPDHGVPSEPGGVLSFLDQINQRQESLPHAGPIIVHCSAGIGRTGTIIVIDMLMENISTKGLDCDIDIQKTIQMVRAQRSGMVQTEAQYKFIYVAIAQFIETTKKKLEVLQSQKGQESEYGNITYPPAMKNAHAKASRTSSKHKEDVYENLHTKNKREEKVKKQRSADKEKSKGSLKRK
Procedure, shortened: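 E. coli-expressed catalytic domains were used: wild-type, R24M or R47E PTP1B (aa 1–321), and SHP-1 (aa 205–595). Reactions started with PTP (0.5–20000 nM final) and dephosphorylation was monitored continuously at 282 nm. kcat, KM and kcat/KM came from initial-rate fits (Michaelis–Menten, or V = kcat[E][S]/KM when KM >> [S]) or from fits of progress curves.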

PTPD2 = target: T5, PTPD2 (Homo sapiens, UniProt Q15678); assay: PTP assay, PTPD2; conditions: for kcat/KM x10^6 / Km / kcat: catalytic domain, 100 mM HEPES pH 7.4, monitored at 282 nm
T5 sequence (Q15678 876-1187): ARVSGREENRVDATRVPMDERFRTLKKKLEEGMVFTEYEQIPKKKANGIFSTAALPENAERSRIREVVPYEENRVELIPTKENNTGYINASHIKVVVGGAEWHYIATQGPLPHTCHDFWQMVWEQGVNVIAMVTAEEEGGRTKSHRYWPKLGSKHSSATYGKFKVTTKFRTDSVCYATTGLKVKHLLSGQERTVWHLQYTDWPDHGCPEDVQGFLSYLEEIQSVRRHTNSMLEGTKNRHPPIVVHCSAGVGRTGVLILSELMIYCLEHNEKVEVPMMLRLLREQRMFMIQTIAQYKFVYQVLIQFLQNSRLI
Procedure, shortened: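 His-tagged catalytic domains were made in E. coli: PTPD2 aa 876–1187 and PTPRC aa 620–1236 with N-terminal tags, PTPD1 aa 875–1174 and SHP-2 aa 199–593 with C-terminal tags. Enzyme was added at 0.5–20000 nM final. A282 (Δε 1102 M−1 cm−1) was followed. Constants came from Michaelis–Menten fits of initial rates (<60 s), or from fits of progress curves run to substrate depletion.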

PTPRB = PTPRB (Homo sapiens, UniProt P23467); assay: PTP assay, PTPRB; conditions: for kcat/KM x10^6 / Km / kcat: catalytic domain, 100 mM HEPES pH 7.4, monitored at 282 nm
Chain of PTPRB (P23467 1686-1971): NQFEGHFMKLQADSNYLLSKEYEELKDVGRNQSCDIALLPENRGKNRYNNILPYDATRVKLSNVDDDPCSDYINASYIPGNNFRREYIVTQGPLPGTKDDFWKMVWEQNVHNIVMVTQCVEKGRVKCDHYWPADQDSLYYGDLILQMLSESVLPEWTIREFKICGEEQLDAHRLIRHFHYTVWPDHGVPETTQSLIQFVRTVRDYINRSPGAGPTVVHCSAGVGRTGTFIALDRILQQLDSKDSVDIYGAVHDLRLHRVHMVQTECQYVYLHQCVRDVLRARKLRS

[1] = catalytic domain, 100 mM HEPES pH 7.4, monitored at 282 nm
[2] = kcat/KM of neutral peptide over basic Ac-YRKRFpYRYKF-NH2
[3] = kcat/KM of acidic peptide over basic Ac-YRKRFpYRYKF-NH2
[4] = kcat/KM of acidic peptide over neutral Ac-SASASpYSASA-NH2

| Substance | kcat/KM x10^6 (PTPRA; [1]) | kcat/KM x10^6 (TCPTP; [1]) | kcat/KM x10^6 (PTPRO) | kcat/KM x10^6 (PTPH1) | kcat/KM x10^6 (HePTP; [1]) | kcat/KM x10^6 (PTPD2) | kcat/KM x10^6 (PTPRB) | Km (PTPRO) [µM] | kcat (PTPRO) [s⁻¹] | Km (PTPH1) [µM] | kcat (PTPH1) [s⁻¹] | Km (PTPD2) [µM] | kcat (PTPD2) [s⁻¹] | Km (PTPRB) [µM] | kcat (PTPRB) [s⁻¹] | also measured |
| --- | --- | --- | --- | --- | --- | --- | --- | --- | --- | --- | --- | --- | --- | --- | --- | --- |
| Ac-YRKRFpYRYKF-NH2 | 0.045 x10^6 M^−1 s^−1 | 0.032 x10^6 M^−1 s^−1 | 0.053 x10^6 M^−1 s^−1 | 0.0033 x10^6 M^−1 s^−1 | 0.000010 x10^6 M^−1 s^−1 | 0.000082 x10^6 M^−1 s^−1 | 0.028 x10^6 M^−1 s^−1 |  |  |  |  |  |  |  |  | kcat/KM x10^6 (SHP-1): 0.00023 x10^6 M^−1 s^−1 |
| Ac-SASASpYSASA-NH2 | 0.023 x10^6 M^−1 s^−1 | 1.7 x10^6 M^−1 s^−1 | 0.94 x10^6 M^−1 s^−1 | 0.44 x10^6 M^−1 s^−1 | 0.0006 x10^6 M^−1 s^−1 | 0.013 x10^6 M^−1 s^−1 | 2.2 x10^6 M^−1 s^−1 | 250 ± 10 | 240 ± 8 | 5.8 ± 0.7 | 2.5 ± 0.2 | 9.4 ± 0.4 | 0.12 ± 0.006 | 26 ± 1 | 56 ± 2 | Neutral/Basic ratio of kcat/KM values (PTPRA; [2]): 0.5; Km (TCPTP; [1]): 10 ± 1 µM; kcat (TCPTP; [1]): 17 ± 2 s⁻¹; Neutral/Basic ratio of kcat/KM values (TCPTP; [2]): 53; Neutral/Basic ratio of kcat/KM values (PTPRO; [2]): 18; Neutral/Basic ratio of kcat/KM values (PTPD2; [2]): 160; Neutral/Basic ratio of kcat/KM values (PTPRB; [2]): 77 |
| Ac-YDEDFpYDYEF-NH2 | 0.075 x10^6 M^−1 s^−1 |  | 35 x10^6 M^−1 s^−1 | 8.8 x10^6 M^−1 s^−1 | 0.025 x10^6 M^−1 s^−1 | 0.11 x10^6 M^−1 s^−1 | 31 x10^6 M^−1 s^−1 | 5.7 ± 0.8 | 200 ± 10 | 0.28 ± 0.02 | 2.4 ± 0.06 | 0.7 ± 0.09 | 0.073 ± 0.003 | 1.8 ± 0.4 | 55 ± 2 | Km (PTPRA; [1]): 260 ± 30 µM; kcat (PTPRA; [1]): 19 ± 0.6 s⁻¹; Acidic/Basic ratio of kcat/KM values (PTPRA; [3]): 2; Acidic/Neutral ratio of kcat/KM values (PTPRA; [4]): 3; Acidic/Basic ratio of kcat/KM values (PTPRO; [3]): 660; Acidic/Neutral ratio of kcat/KM values (PTPRO; [4]): 37; Acidic/Basic ratio of kcat/KM values (PTPH1; [3]): 2600; Acidic/Neutral ratio of kcat/KM values (PTPH1; [4]): 20; Km (HePTP; [1]): 280 ± 25 µM; kcat (HePTP; [1]): 7.0 ± 0.3 s⁻¹; Acidic/Basic ratio of kcat/KM values (HePTP; [3]): 2500; Acidic/Neutral ratio of kcat/KM values (HePTP; [4]): 42; Acidic/Basic ratio of kcat/KM values (PTPD2; [3]): 1300; Acidic/Neutral ratio of kcat/KM values (PTPD2; [4]): 8; Acidic/Basic ratio of kcat/KM values (PTPRB; [3]): 1100; Acidic/Neutral ratio of kcat/KM values (PTPRB; [4]): 14 |
